System: Fibroblast
Assay: Multiplex assay against human fibroblast
Assay type: toxicity, cell-based
How it was run: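 Hoechst33342, BioTracker Green Microtubule Cytoskeleton Dye, MitoTracker Red and Annexin V Alexa Fluor 680 were added to live cells at seeding, and imaging on a CQ1 microscope at 37°C and 5% CO2 followed compound addition. Gating by CellPathfinder machine learning separated cells into Hoechst high-intensity objects or normal cells, then normal cells into healthy, pyknosed or fragmented nuclei, then pyknosed cells into mitotic or apoptotic. Per cents of healthy-nucleus cells are reported for the tubulin, mitochondrial-mass and membrane-permeability phenotypes.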

[1] = 12 h, 1 µM, compound concentration 1 uM, replicate 1
[2] = 12 h, 1 µM, compound concentration 1 uM, replicate 2
[3] = 12 h, 10 µM, compound concentration 10 uM, replicate 1
[4] = 12 h, 10 µM, compound concentration 10 uM, replicate 2
[5] = 24 h, 1 µM, compound concentration 1 uM, replicate 1
[6] = 24 h, 1 µM, compound concentration 1 uM, replicate 2
[7] = 24 h, 10 µM, compound concentration 10 uM, replicate 1
[8] = 24 h, 10 µM, compound concentration 10 uM, replicate 2
[9] = 48 h, 1 µM, compound concentration 1 uM, replicate 1
[10] = 48 h, 1 µM, compound concentration 1 uM, replicate 2
[11] = 48 h, 10 µM, compound concentration 10 uM, replicate 1
[12] = 48 h, 10 µM, compound concentration 10 uM, replicate 2

Question: `Cc1c(-c2ccc(O)cc2)n(Cc2ccc(OCCN3CCCCCC3)cc2)c2ccc(O)cc12` [BAZEDOXIFENE] was tested. Which “Population Apoptotic (%)” value [1] did it give?
Answer: 69%

Question: What about the “Population Fragmented Nuclei (%)” value [1] of the same compound?
Answer: 27%

Question: What about the “Population Healthy Nuclei (%)” value [1] of the same compound?
Answer: 33%

Question: And the “Population Hoechst High Intensity Objects (%)” value [1]?
Answer: 13%

Question: And the “Population Membrane Permeable-Phenotype (%)” value [1]?
Answer: 16%

Question: What about the “Population Mitochondria Different-Phenotype (%)” value [1] of the same compound?
Answer: 19%

Question: What about the “Population Mitotic Cells (%)” value [1] of the same compound?
Answer: 30%

Question: What about the “Population Normal (%)” value [1] of the same compound?
Answer: 86%

Question: What about the “Population Pyknosed Nuclei (%)” value [1] of the same compound?
Answer: 39%

Question: What about the “Population Tubulin-Different-Phenotype (%)” value [1] of the same compound?
Answer: 58%

Question: What about the “Total Cell Count” value [1] of the same compound?
Answer: 106

Question: And the “Population Apoptotic (%)” value [2]?
Answer: 0%

Question: And the “Population Fragmented Nuclei (%)” value [2]?
Answer: 13%

Question: What about the “Population Healthy Nuclei (%)” value [2] of the same compound?
Answer: 81%

Question: And the “Population Hoechst High Intensity Objects (%)” value [2]?
Answer: 10%

Question: What about the “Population Membrane Permeable-Phenotype (%)” value [2] of the same compound?
Answer: 5%

Question: What about the “Population Mitochondria Different-Phenotype (%)” value [2] of the same compound?
Answer: 20%

Question: What about the “Population Mitotic Cells (%)” value [2] of the same compound?
Answer: 100%

Question: And the “Population Normal (%)” value [2]?
Answer: 89%

Question: And the “Population Pyknosed Nuclei (%)” value [2]?
Answer: 4%

Question: And the “Population Tubulin-Different-Phenotype (%)” value [2]?
Answer: 17%

Question: What about the “Total Cell Count” value [2] of the same compound?
Answer: 48

Question: And the “Population Apoptotic (%)” value [3]?
Answer: 72%

Question: And the “Population Fragmented Nuclei (%)” value [3]?
Answer: 27%

Question: And the “Population Healthy Nuclei (%)” value [3]?
Answer: 36%

Question: And the “Population Hoechst High Intensity Objects (%)” value [3]?
Answer: 26%

Question: And the “Population Membrane Permeable-Phenotype (%)” value [3]?
Answer: 12%

Question: And the “Population Mitochondria Different-Phenotype (%)” value [3]?
Answer: 35%

Question: What about the “Population Mitotic Cells (%)” value [3] of the same compound?
Answer: 27%

Question: And the “Population Normal (%)” value [3]?
Answer: 73%

Question: What about the “Population Pyknosed Nuclei (%)” value [3] of the same compound?
Answer: 36%

Question: What about the “Population Tubulin-Different-Phenotype (%)” value [3] of the same compound?
Answer: 85%

Question: And the “Total Cell Count” value [3]?
Answer: 149

Question: And the “Population Apoptotic (%)” value [4]?
Answer: 60%

Question: And the “Population Fragmented Nuclei (%)” value [4]?
Answer: 7%

Question: And the “Population Healthy Nuclei (%)” value [4]?
Answer: 56%

Question: And the “Population Hoechst High Intensity Objects (%)” value [4]?
Answer: 2%

Question: What about the “Population Membrane Permeable-Phenotype (%)” value [4] of the same compound?
Answer: 26%

Question: And the “Population Mitochondria Different-Phenotype (%)” value [4]?
Answer: 100%

Question: And the “Population Mitotic Cells (%)” value [4]?
Answer: 40%

Question: And the “Population Normal (%)” value [4]?
Answer: 97%

Question: What about the “Population Tubulin-Different-Phenotype (%)” value [4] of the same compound?
Answer: 100%

Question: What about the “Total Cell Count” value [4] of the same compound?
Answer: 42

Question: What about the “Population Apoptotic (%)” value [5] of the same compound?
Answer: 80%

Question: And the “Population Fragmented Nuclei (%)” value [5]?
Answer: 27%

Question: What about the “Population Healthy Nuclei (%)” value [5] of the same compound?
Answer: 49%

Question: What about the “Population Hoechst High Intensity Objects (%)” value [5] of the same compound?
Answer: 14%

Question: And the “Population Membrane Permeable-Phenotype (%)” value [5]?
Answer: 22%

Question: What about the “Population Mitochondria Different-Phenotype (%)” value [5] of the same compound?
Answer: 8%

Question: What about the “Population Mitotic Cells (%)” value [5] of the same compound?
Answer: 19%

Question: What about the “Population Normal (%)” value [5] of the same compound?
Answer: 85%

Question: What about the “Population Pyknosed Nuclei (%)” value [5] of the same compound?
Answer: 23%

Question: And the “Population Tubulin-Different-Phenotype (%)” value [5]?
Answer: 46%

Question: What about the “Total Cell Count” value [5] of the same compound?
Answer: 106

Question: And the “Population Apoptotic (%)” value [6]?
Answer: 11%

Question: What about the “Population Fragmented Nuclei (%)” value [6] of the same compound?
Answer: 8%

Question: And the “Population Healthy Nuclei (%)” value [6]?
Answer: 75%

Question: What about the “Population Hoechst High Intensity Objects (%)” value [6] of the same compound?
Answer: 3%

Question: And the “Population Membrane Permeable-Phenotype (%)” value [6]?
Answer: 2%

Question: And the “Population Mitochondria Different-Phenotype (%)” value [6]?
Answer: 6%

Question: What about the “Population Mitotic Cells (%)” value [6] of the same compound?
Answer: 88%

Question: What about the “Population Normal (%)” value [6] of the same compound?
Answer: 96%

Question: And the “Population Pyknosed Nuclei (%)” value [6]?
Answer: 15%

Question: What about the “Population Tubulin-Different-Phenotype (%)” value [6] of the same compound?
Answer: 15%

Question: And the “Total Cell Count” value [6]?
Answer: 60

Question: And the “Population Apoptotic (%)” value [7]?
Answer: 62%

Question: What about the “Population Fragmented Nuclei (%)” value [7] of the same compound?
Answer: 20%

Question: And the “Population Healthy Nuclei (%)” value [7]?
Answer: 37%

Question: And the “Population Hoechst High Intensity Objects (%)” value [7]?
Answer: 23%

Question: And the “Population Membrane Permeable-Phenotype (%)” value [7]?
Answer: 12%

Question: And the “Population Mitochondria Different-Phenotype (%)” value [7]?
Answer: 71%

Question: And the “Population Mitotic Cells (%)” value [7]?
Answer: 37%

Question: What about the “Population Normal (%)” value [7] of the same compound?
Answer: 76%

Question: What about the “Population Pyknosed Nuclei (%)” value [7] of the same compound?
Answer: 41%

Question: What about the “Population Tubulin-Different-Phenotype (%)” value [7] of the same compound?
Answer: 84%

Question: What about the “Total Cell Count” value [7] of the same compound?
Answer: 134

Question: What about the “Population Apoptotic (%)” value [8] of the same compound?
Answer: 68%

Question: What about the “Population Fragmented Nuclei (%)” value [8] of the same compound?
Answer: 22%

Question: And the “Population Healthy Nuclei (%)” value [8]?
Answer: 30%

Question: What about the “Population Hoechst High Intensity Objects (%)” value [8] of the same compound?
Answer: 20%

Question: And the “Population Membrane Permeable-Phenotype (%)” value [8]?
Answer: 75%

Question: What about the “Population Mitochondria Different-Phenotype (%)” value [8] of the same compound?
Answer: 100%

Question: And the “Population Mitotic Cells (%)” value [8]?
Answer: 31%

Question: And the “Population Normal (%)” value [8]?
Answer: 80%

Question: What about the “Population Pyknosed Nuclei (%)” value [8] of the same compound?
Answer: 47%

Question: And the “Population Tubulin-Different-Phenotype (%)” value [8]?
Answer: 100%

Question: And the “Total Cell Count” value [8]?
Answer: 50

Question: What about the “Population Apoptotic (%)” value [9] of the same compound?
Answer: 50%

Question: What about the “Population Fragmented Nuclei (%)” value [9] of the same compound?
Answer: 42%

Question: And the “Population Healthy Nuclei (%)” value [9]?
Answer: 51%

Question: What about the “Population Hoechst High Intensity Objects (%)” value [9] of the same compound?
Answer: 14%

Question: What about the “Population Membrane Permeable-Phenotype (%)” value [9] of the same compound?
Answer: 26%

Question: And the “Population Mitochondria Different-Phenotype (%)” value [9]?
Answer: 4%

Question: And the “Population Mitotic Cells (%)” value [9]?
Answer: 50%

Question: What about the “Population Normal (%)” value [9] of the same compound?
Answer: 85%

Question: What about the “Population Pyknosed Nuclei (%)” value [9] of the same compound?
Answer: 6%

Question: And the “Population Tubulin-Different-Phenotype (%)” value [9]?
Answer: 44%

Question: And the “Total Cell Count” value [9]?
Answer: 115

Question: And the “Population Apoptotic (%)” value [10]?
Answer: 75%

Question: What about the “Population Fragmented Nuclei (%)” value [10] of the same compound?
Answer: 27%

Question: And the “Population Healthy Nuclei (%)” value [10]?
Answer: 68%

Question: What about the “Population Hoechst High Intensity Objects (%)” value [10] of the same compound?
Answer: 16%

Question: What about the “Population Membrane Permeable-Phenotype (%)” value [10] of the same compound?
Answer: 15%

Question: And the “Population Mitochondria Different-Phenotype (%)” value [10]?
Answer: 1%

Question: What about the “Population Mitotic Cells (%)” value [10] of the same compound?
Answer: 25%

Question: What about the “Population Normal (%)” value [10] of the same compound?
Answer: 83%

Question: And the “Population Pyknosed Nuclei (%)” value [10]?
Answer: 3%

Question: And the “Population Tubulin-Different-Phenotype (%)” value [10]?
Answer: 46%

Question: And the “Total Cell Count” value [10]?
Answer: 123

Question: What about the “Population Apoptotic (%)” value [11] of the same compound?
Answer: 85%

Question: What about the “Population Fragmented Nuclei (%)” value [11] of the same compound?
Answer: 39%

Question: What about the “Population Healthy Nuclei (%)” value [11] of the same compound?
Answer: 29%

Question: What about the “Population Hoechst High Intensity Objects (%)” value [11] of the same compound?
Answer: 18%

Question: And the “Population Membrane Permeable-Phenotype (%)” value [11]?
Answer: 33%

Question: What about the “Population Mitochondria Different-Phenotype (%)” value [11] of the same compound?
Answer: 55%

Question: And the “Population Mitotic Cells (%)” value [11]?
Answer: 14%

Question: And the “Population Normal (%)” value [11]?
Answer: 81%

Question: What about the “Population Pyknosed Nuclei (%)” value [11] of the same compound?
Answer: 30%

Question: What about the “Population Tubulin-Different-Phenotype (%)” value [11] of the same compound?
Answer: 81%

Question: What about the “Total Cell Count” value [11] of the same compound?
Answer: 112

Question: What about the “Population Apoptotic (%)” value [12] of the same compound?
Answer: 83%

Question: And the “Population Fragmented Nuclei (%)” value [12]?
Answer: 42%

Question: And the “Population Healthy Nuclei (%)” value [12]?
Answer: 37%

Question: And the “Population Hoechst High Intensity Objects (%)” value [12]?
Answer: 35%

Question: And the “Population Membrane Permeable-Phenotype (%)” value [12]?
Answer: 21%

Question: What about the “Population Mitochondria Different-Phenotype (%)” value [12] of the same compound?
Answer: 47%

Question: And the “Population Mitotic Cells (%)” value [12]?
Answer: 16%

Question: What about the “Population Normal (%)” value [12] of the same compound?
Answer: 64%

Question: What about the “Population Pyknosed Nuclei (%)” value [12] of the same compound?
Answer: 19%

Question: And the “Population Tubulin-Different-Phenotype (%)” value [12]?
Answer: 65%

Question: And the “Total Cell Count” value [12]?
Answer: 95

Reference: ChEMBL document CHEMBL4689842, “EUbOPEN Chemogenomics Library wave 1” (2021)
